# SENP7 block = SENP7 protease inhibitors, primary screen, biochemical, luminescence, uHTS; actives 1.5% (n = 330,000); inhibition, % at 5 µM; Sentrin-specific protease 7 (Homo sapiens), Q9BQF6; recombinant SENP7, Z-RLRGG-aminoluciferin luminescence, 40 min; AID 434973, 2010;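 active = inhibition above about 50% at the single test dose, limit read from the data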;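 also: plate controls were DMSO with enzyme for no effect and no enzyme buffer wells for full effect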
# SENP6 block = SENP6 protease inhibitors, primary screen, biochemical, luminescence, uHTS. inhibition, % at 10 µM. Recombinant SENP6 catalytic domain, aminoluciferin luminescence. actives 1.8% (n = 330,000);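 active = inhibition above about 50% at the single tested dose, limit read from the data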;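 also: plate controls were DMSO wells with enzyme for no effect and DMSO wells lacking enzyme for full effect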
# SENP8 block-1 = human SENP8 protease inhibitors, primary screen, biochemical, fluorescence, Nedd8 protein substrate, uHTS. Sentrin-specific protease 8 (Homo sapiens), Q96LD8. recombinant SENP8. inhibition, % at 20 µM. actives 0.64% (n = 360,000); in the data active = inhibition mostly above about 40%, no sharp cut-off; inactive = mostly below about 27%
# Target sequence (Q96LD8 whole entry, looked up): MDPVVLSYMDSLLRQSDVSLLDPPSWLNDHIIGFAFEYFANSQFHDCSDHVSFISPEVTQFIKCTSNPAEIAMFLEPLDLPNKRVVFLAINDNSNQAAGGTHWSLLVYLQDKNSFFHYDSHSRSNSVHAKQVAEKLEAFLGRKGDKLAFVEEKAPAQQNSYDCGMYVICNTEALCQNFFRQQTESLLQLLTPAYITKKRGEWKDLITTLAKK
# SENP8 block-2 = SENP8 protease inhibitors, primary screen, biochemical, luminescence. actives 1.2% (n = 330,000). purified SENP8, Z-RLRGG-aminoluciferin cleavage. inhibition, % at 10 µM; in the data active = inhibition above about 50%
# SENP1 inh = human SENP1 catalytic domain inhibitors, primary screen, biochemical, FRET, uHTS; Sentrin-specific protease 1 (Homo sapiens), Q9P0U3; recombinant SENP1 catalytic domain, CyPet-SUMO1-YPet FRET cleavage; inhibition, % at 10 µM; actives 0.21% (n = 360,000);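 active = inhibition at least 30% at 10 µM, raw YFP signal under a set limit, fluorescence ratio 0.5 to 1.5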;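 also: 0% = enzyme with DMSO and 100% = no enzyme wells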
#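 Assay system – human recombinant His6-tagged SENP1 catalytic domain enzyme · Input – SENP1 enzyme, 20 pM final · Buffer or medium – Tris pH 8 buffer plus EDTA, NaCl, BME, BSA, NP40, catalase · Schedule – 50 min reaction at room temperature · Technique – FRET read of cyan and yellow fluorescence · Control set – no-enzyme wells low, DMSO-plus-enzyme wells high control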
# Platelet DG rel = inhibitors of platelet dense granule secretion, primary screen, cell-based, MLPCN, human platelets; AID 1663, 2009; inhibition, %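 (compounds screened at 7.5 µM in platelet-rich plasma)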; human platelet-rich plasma, SFLLRN dense granule ATP release, luminescence; actives 0.22% (n = 300,000);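 active = mean replicate score, as percent of positive control, at or above 50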
# SENP8 conf = SENP8 protease inhibitors, retest, confirmation, biochemical, luminescence, single concentration; shares compounds with SENP7 block; Recombinant SENP8, Z-RLRGG-aminoluciferin luminescence, 60 min; inhibition, % at 12.5 µM; actives 40% (n = 6,200); AID 488912, 2010;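 active = mean inhibition across replicates above about 50%, limit read from the data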
# SENP6 confirm = SENP6 protease inhibitors, confirmation, biochemical, luminescence, single concentration; shares compounds with SENP7 block; inhibition, % at 12.5 µM; actives 58% (n = 6,200); recombinant SENP6, Z-RLRGG-aminoluciferin luminescence
# SENP7 conf = SENP7 protease inhibitors, retest, confirmation, biochemical, luminescence, single concentration | shares compounds with SENP7 block | recombinant SENP7, Z-RLRGG-aminoluciferin luminescence, 40 min | inhibition, % at 12.5 µM | actives 69% (n = 6,200) | AID 488917, 2010
# Casp3 select = caspase-3 protease inhibitors, confirmation, selectivity assay for SENP inhibitor project, biochemical, single concentration; shares compounds with SENP7 block; purified caspase-3, Z-DEVD-aminoluciferin luminescence, 60 min; inhibition, % at 12.5 µM; actives 60% (n = 6,200);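 active = mean inhibition above about 50%, limit read from the data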;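 also: plate controls were enzyme with DMSO for no effect and wells without caspase-3 for full effect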
# Target sequence (P42574 28-227 limits assumed): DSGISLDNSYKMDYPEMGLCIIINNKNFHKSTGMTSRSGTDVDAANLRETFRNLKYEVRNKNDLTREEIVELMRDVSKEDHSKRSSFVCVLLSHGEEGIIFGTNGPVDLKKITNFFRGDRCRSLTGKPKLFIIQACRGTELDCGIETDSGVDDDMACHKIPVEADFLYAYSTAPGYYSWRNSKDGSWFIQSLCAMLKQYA
# SENP luc ctr = counter-screen for SENP inhibitors: luminescence interference; shares compounds with SENP7 block; Pre-incubated SENP8/Z-RLRGG-aminoluciferin, luciferase luminescence interference; inhibition, % at 12.5 µM; actives 39% (n = 6,200); AID 488919;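 active = mean inhibition above about 50% when retested at one dose, limit read from the data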;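 also: plate controls were DMSO wells with completed reaction for no effect and substrate without enzyme for full effect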
# Numbers without * were called inactive; . = no result shown. Compounds with a hit are over-represented: about 2.6% of the library has one in this group of screens.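 The calls were made as follows, unless noted: active = mean inhibition above about 50% in the one-dose retest (limit read from the data); inactive = the rest.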
SMILES,SENP7 block,SENP6 block,SENP8 block-1,SENP8 block-2,SENP1 inh,Platelet DG rel,SENP8 conf,SENP6 confirm,SENP7 conf,Casp3 select,SENP luc ctr
c1ccc(-c2onc3cc4c(cc23)OCCO4)cc1,76*,89*,-183,78*,-158,31,9,92*,101*,86*,92*
CCCC[n+]1ccn(C2=C([O-])c3ccccc3C(=O)/C2=N\S(=O)(=O)c2ccc(Cl)cc2)c1,30,57*,48*,26,1,-15,16,50*,0,-2,-4
CN1CCN(C(=O)CCCN2C(=O)/C(=C/c3cccc(Br)c3)SC2=S)CC1,-4,52*,20,5,2,-8,47,37,44,22,36
CN(CC(=O)Nc1cccc(F)c1)CC(=O)Nc1ccccc1[N+](=O)[O-],-2,13,10,-2,0,.,.,.,.,.,.
Cc1sc2ncnc(N/N=C/c3ccc(O)cc3)c2c1C,3,-7,8,-9,11,-5,.,.,.,.,.
CC1CCCC(CC(=O)O)(CC(=O)O)C1 (stereo not given),3,-2,15,1,1,-3,.,.,.,.,.
COc1cc(SC)ccc1C(=O)NNC(=O)c1cc(C)oc1C,98*,98*,-4,94*,2,58*,98*,99*,103*,98*,93*
Cc1cccc(NC(=O)CNC(=O)c2cc(S(=O)(=O)N(C)C)ccc2N2CCCC2)c1C,.,.,-69,.,-2,.,.,.,.,.,.
COc1ccc2c(C#N)c3ccccn3c2c1,21,50*,-391,10,-24,-7,26,52*,-1,4,-1
O=C(O)c1cccc(-c2nnn(Cc3ccccc3)n2)c1,1,10,22,-10,-1,-6,.,.,.,.,.
COc1ccc(S(=O)(=O)N2CCCCC2)cc1NS(=O)(=O)c1ccc(CNC(C)=O)cc1,-11,-40,14,-13,1,.,.,.,.,.,.
COc1ccccc1NC(=O)C1CCCN(S(=O)(=O)c2ccc3c(c2)CC(C)N3C(C)=O)C1 (stereo not given),11,-22,0,-5,3,-7,.,.,.,.,.
O=C(OC1CCc2ccccc2C1=O)c1ccccc1O (stereo not given),80*,82*,0,70*,0,.,81*,80*,92*,67*,32
O=C(Nc1ccc(N2CCOCC2)cc1)c1cc2ccccc2o1,48,70*,17,38,1,8,12,45,82*,69*,17
CCN(CC)c1ccc(C=C2C(=O)OC(c3ccccc3)OC2=O)cc1 (stereo not given),-5,2,-12,-1,2,10,.,.,.,.,.
COc1ccc2oc(=O)c(-c3nc(C)cs3)cc2c1,92*,48,-294,75*,-28,.,-11,21,24,32,12
Cc1cc(OCC(=O)OCC(=O)NCc2cccs2)ccc1Cl,-12,13,9,-16,5,.,.,.,.,.,.
Cc1csc(SCC(=O)N(C)C2CCS(=O)(=O)C2)n1 (stereo not given),-20,-9,0,-3,2,.,.,.,.,.,.
OC(COC(c1ccccc1)c1ccccc1)CN1CCN(c2cccc(Cl)c2)CC1 (stereo not given),-10,101*,3,-5,1,3,4,-2,0,-3,-4
N=c1oc2cc(O)ccc2cc1C(=O)Nc1ccc(F)cc1,98*,96*,-292,92*,-28,4,91*,94*,100*,84*,62*
COC(=O)c1cccc(CN2C(=O)C(C)Oc3ccc(C)cc32)c1 (stereo not given),.,.,10,.,2,.,.,.,.,.,.
O=C(Nc1ccc2c(c1)CCCN2C(=O)c1ccccc1)c1ccccc1,83*,84*,8,78*,3,47,12,85*,97*,85*,67*
Cc1ccc(CN2CCN(CC(=O)N/N=C/c3ccccc3F)CC2)cc1,5,55*,16,30,3,3,11,23,50,7,2
COc1ccc(NC(=O)c2cccc(S(=O)(=O)N3CCOCC3)c2)cc1,-7,-8,14,-8,2,-1,.,.,.,.,.
COC(=O)c1ccc(-c2ccc(C(c3c(C)[nH][nH]c3=O)c3c(C)[nH][nH]c3=O)o2)cc1,7,15,-16,4,-6,-5,.,.,.,.,.
SMILES,SENP7 block,SENP6 block,SENP8 block-1,SENP8 block-2,SENP1 inh,Platelet DG rel,SENP8 conf,SENP6 confirm,SENP7 conf,Casp3 select,SENP luc ctr
Oc1c(/C=N/c2ccccn2)sc2ccccc12,95*,98*,-58,95*,-60,86*,96*,97*,102*,96*,13
O=C(OCc1nc2ccccc2s1)c1ccccc1O,86*,92*,3,85*,0,-4,89*,90*,98*,83*,74*
CCOc1ccc2nc(NC(=O)c3cccnc3)sc2c1,86*,84*,-133,71*,-1,22,12,20,41,40,6
N/N=C(\Cc1cscn1)c1ccc(O)cc1O,-4,21,10,-1,15,57*,.,.,.,.,.
Cc1ccc(C(=O)Nc2ccc(C(=O)N3CCCCC3)cc2)o1,78*,66*,3,48,0,7,58*,60*,89*,89*,68*
CCOC(=O)c1sc(NC(=O)c2ccc(C)o2)nc1C,12,70*,-99,64*,-5,7,36,74*,91*,84*,19
CCN1C(=O)/C(=C2\C=Cc3ccccc3N2CC)SC1=S,9,-19,46*,0,13,15,.,.,.,.,.
